Measurements reported in the array DNA melting data of Ke et al. (doi:10.1101/2024.01.08.574731).

Tests used:
[1] = folding enthalpy; higher = less favourable; fluorescence melt of hairpins on a sequencing array, two-state fit; settings: sodium 0.088 M
Procedure, shortened: (§1)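 Hairpins were imaged by Cy3 fluorescence on a sequenced MiSeq flow cell with annealed Cy3 and quencher oligos, in 50 mM Na-HEPES pH 8.0, 25 mM NaCl, in 2.5 °C steps up to 60 °C. Bootstrapped two-state fits of normalised signals gave melting temperature and folding enthalpy. Four replicates were combined by inverse variance, and fitted temperatures were raised by 9.35 °C to match UV melts.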

[2] = melting temperature; fluorescence melt of hairpins on a sequencing array, two-state fit, raised by 9.35 °C to match UV melts; settings: sodium 0.088 M
Procedure, shortened: as §1

GTAGTCGAAAGACTCTAC ((((((....)))..)))
folding enthalpy [1]: -12.8 kcal/mol
Tm [2]: 36.2 °C

GCCCACGAAAGTGAGGGC ((((((....)))..)))
folding enthalpy [1]: -28.2 kcal/mol
Tm [2]: 59.9 °C

GCCCGGACGAAAGTCGGC (((..(((....))))))
folding enthalpy [1]: -14.5 kcal/mol
Tm [2]: 50.9 °C

GGAAACGAAAGTTATCC ((((((....))).)))
folding enthalpy [1]: -12.1 kcal/mol
Tm [2]: 31.9 °C

GCGGCGGCCCGC ((((....))))
folding enthalpy [1]: -13.8 kcal/mol
Tm [2]: 58.5 °C

GCTTATACGAAAGTAAGC (((..(((....))))))
folding enthalpy [1]: -21.5 kcal/mol
Tm [2]: 37.4 °C

GATCAAATGTTGATC ((((((...))))))
folding enthalpy [1]: -26.6 kcal/mol
Tm [2]: 41.2 °C

GGGGCCACGAAAGTGCCC (((..(((....))))))
folding enthalpy [1]: -26.2 kcal/mol
Tm [2]: 60 °C

GCTACCCGAAAGGGAAGC (((.(((....))).)))
folding enthalpy [1]: -32.5 kcal/mol
Tm [2]: 58.6 °C

GTTTGGACGAAAGTCAAC (((..(((....))))))
folding enthalpy [1]: -12.7 kcal/mol
Tm [2]: 34.7 °C

GGATGCGGAAACGTGTCC (((..((....))..)))
folding enthalpy [1]: -34.9 kcal/mol
Tm [2]: 48.4 °C

GAGCCCGAAAGGGACCTC ((((((....)))..)))
folding enthalpy [1]: -15.6 kcal/mol
Tm [2]: 45 °C

GGGTGGCGAAAGCCCCC (((.(((....))))))
folding enthalpy [1]: -17.3 kcal/mol
Tm [2]: 66.9 °C

GCCTGGGGAAACCTGGGC (((..((....))..)))
folding enthalpy [1]: -32.3 kcal/mol
Tm [2]: 50.3 °C

GAGCGCGAAAGCGCCTC ((((((....))).)))
folding enthalpy [1]: -7.59 kcal/mol
Tm [2]: 58.1 °C

GATCAAGTCCTTGATC ((((((....))))))
folding enthalpy [1]: -38.2 kcal/mol
Tm [2]: 49.7 °C

GATCCATGGCTGGATC ((((((....))))))
folding enthalpy [1]: -35.8 kcal/mol
Tm [2]: 50.5 °C

GGTAGTCGAAAGACCACC (((.(((....))).)))
folding enthalpy [1]: -24.7 kcal/mol
Tm [2]: 45.7 °C

GGCCCGGGAAACCGAGCC (((.(((....))).)))
folding enthalpy [1]: -46 kcal/mol
Tm [2]: 54.2 °C

CGCTGACGGAAACGTGCG (((..(((....))))))
folding enthalpy [1]: -26.1 kcal/mol
Tm [2]: 47.5 °C

GTGATCGAAAGATGCAC ((((((....))).)))
folding enthalpy [1]: -19.6 kcal/mol
Tm [2]: 38.7 °C

GCACCAGGAAACTGGTAC (.(((((....))))).)
folding enthalpy [1]: -16.7 kcal/mol
Tm [2]: 39.6 °C

GGCTGCGAAAGCACCGCC ((((((....)))..)))
folding enthalpy [1]: -20.7 kcal/mol
Tm [2]: 54.1 °C

GGAGCAGGAAACTGCTTC (.(((((....))))).)
folding enthalpy [1]: -26.4 kcal/mol
Tm [2]: 51.7 °C

GGATAGACGAAAGTCTCC (((..(((....))))))
folding enthalpy [1]: -14.6 kcal/mol
Tm [2]: 33.6 °C

GTGGTGGAAACACCAC ((((((....))))))
folding enthalpy [1]: -34.7 kcal/mol
Tm [2]: 66.6 °C

GGTAGACGAAAGTCACC (((.(((....))))))
folding enthalpy [1]: -23.6 kcal/mol
Tm [2]: 50.8 °C

GCATTGCGAAAGCACGGC ((..(((....)))..))
folding enthalpy [1]: -16.6 kcal/mol
Tm [2]: 40 °C

GTGGACTCGAAAGAGCAC (((..(((....))))))
folding enthalpy [1]: -21.4 kcal/mol
Tm [2]: 39.7 °C

GGACTCCCGAAAGGGTCC (((..(((....))))))
folding enthalpy [1]: -16.8 kcal/mol
Tm [2]: 45.3 °C

CTCGAGAAATCGAG (((((....)))))
folding enthalpy [1]: -21.2 kcal/mol
Tm [2]: 47.9 °C

GATCGCAGTGCGATC ((((((...))))))
folding enthalpy [1]: -30.1 kcal/mol
Tm [2]: 67.6 °C

GCGCTGCGAAAGCGCCGC (((..((....))..)))
folding enthalpy [1]: -9.61 kcal/mol
Tm [2]: 61.6 °C

GCCGGGCGAAAGCTTGGC (((..((....))..)))
folding enthalpy [1]: -24.4 kcal/mol
Tm [2]: 65.3 °C

GCGATGCCTCGC ((((....))))
folding enthalpy [1]: -20.5 kcal/mol
Tm [2]: 50.4 °C

GGATAGGGAAACCTATTC (.(((((....))))).)
folding enthalpy [1]: -29.4 kcal/mol
Tm [2]: 34.9 °C

GTATCAGGAAACTGATAC (((((((....)))))))
folding enthalpy [1]: -39.3 kcal/mol
Tm [2]: 54.6 °C

GCGGCGCCGAAAGGCCGC (((..(((....))))))
folding enthalpy [1]: -14.3 kcal/mol
Tm [2]: 67.2 °C

GTTGCACGAAAGTGGAAC (((.(((....))).)))
folding enthalpy [1]: -35.5 kcal/mol
Tm [2]: 56.6 °C

GATCAACCCTTTGATC ((((((....))))))
folding enthalpy [1]: -39.2 kcal/mol
Tm [2]: 46.1 °C

CGGAACCGGAAACGGCCG (((..(((....))))))
folding enthalpy [1]: -23.2 kcal/mol
Tm [2]: 40.1 °C

GTAGACGAAAGTCTTTAC ((((((....)))..)))
folding enthalpy [1]: -10.4 kcal/mol
Tm [2]: 29.3 °C

GAAGTCGGAAACGACTTC (((((((....)))))))
folding enthalpy [1]: -36.4 kcal/mol
Tm [2]: 66 °C

GTGGGCGGAAACACCCAC (((((.(....).)))))
folding enthalpy [1]: -43.3 kcal/mol
Tm [2]: 53.1 °C

GGATTTGGAAACAAATTC (.(((((....))))).)
folding enthalpy [1]: -28.1 kcal/mol
Tm [2]: 40.1 °C

GAGGTTGGAAACAACCCC (.(((((....))))).)
folding enthalpy [1]: -13.2 kcal/mol
Tm [2]: 40.5 °C

GCTGTGCGAAAGCCTAGC (((..((....))..)))
folding enthalpy [1]: -18.2 kcal/mol
Tm [2]: 44.3 °C

GATCCTTGTTAGGATC ((((((....))))))
folding enthalpy [1]: -34.8 kcal/mol
Tm [2]: 52.8 °C

GAGGAACGAAAGTTACTC (((.(((....))).)))
folding enthalpy [1]: -39.3 kcal/mol
Tm [2]: 54.5 °C

GATCCTTTGAGGATC ((((((...))))))
folding enthalpy [1]: -33.6 kcal/mol
Tm [2]: 54.2 °C

GATCGAAGGGTCGATC ((((((....))))))
folding enthalpy [1]: -31.6 kcal/mol
Tm [2]: 50.6 °C

GATCATTGCTATGATC ((((((....))))))
folding enthalpy [1]: -36 kcal/mol
Tm [2]: 47.8 °C

GATCAGAGGACTGATC ((((((....))))))
folding enthalpy [1]: -32.8 kcal/mol
Tm [2]: 46.9 °C

GTAGCGGGAAACTGCTGC (.(((.(....).))).)
folding enthalpy [1]: -22.6 kcal/mol
Tm [2]: 44.2 °C

GCTTGGCGAAAGCTGAGC (((..((....))..)))
folding enthalpy [1]: -22.3 kcal/mol
Tm [2]: 56.2 °C

GCGGCGCCCCGC ((((....))))
folding enthalpy [1]: -16.4 kcal/mol
Tm [2]: 52.7 °C

GAACACCGAAAGGTATTC (((.(((....))).)))
folding enthalpy [1]: -25 kcal/mol
Tm [2]: 37.8 °C

GATCAGTTTACTGATC ((((((....))))))
folding enthalpy [1]: -49.2 kcal/mol
Tm [2]: 59.6 °C

GTCCTTCGAAAGAACGAC (((.(((....))).)))
folding enthalpy [1]: -23.3 kcal/mol
Tm [2]: 33.5 °C

GCCCCAGGAAACTGAGGC (((.(((....))).)))
folding enthalpy [1]: -33.5 kcal/mol
Tm [2]: 47.5 °C

GCAGGGCGAAAGCCCCGC ((.((((....)))).))
folding enthalpy [1]: -14.5 kcal/mol
Tm [2]: 62.8 °C

GTTACTGGAAACAGTAGC (.(((((....))))).)
folding enthalpy [1]: -24.2 kcal/mol
Tm [2]: 40.3 °C

GCCGCGCGAAAGCAGGGC (((..((....))..)))
folding enthalpy [1]: -23.1 kcal/mol
Tm [2]: 61.5 °C

GCGGTTGGCCGC ((((....))))
folding enthalpy [1]: -25.3 kcal/mol
Tm [2]: 64.8 °C

GATCACCGTGTGATC ((((((...))))))
folding enthalpy [1]: -42.3 kcal/mol
Tm [2]: 58.3 °C

GATCGCGAAAGCGCAATC ((((((....)))..)))
folding enthalpy [1]: -7.96 kcal/mol
Tm [2]: 23.1 °C

GCTTTGCGAAAGCGGAGC (((..((....))..)))
folding enthalpy [1]: -17.3 kcal/mol
Tm [2]: 53.6 °C

GCATACGAAAGTAAGTGC ((((((....)))..)))
folding enthalpy [1]: -21.4 kcal/mol
Tm [2]: 34.5 °C

GCGGTCGAAAGACCTCGC ((((((....)))..)))
folding enthalpy [1]: -14.8 kcal/mol
Tm [2]: 50.2 °C

GCGCGGCGAAAGCATCGC (((..((....))..)))
folding enthalpy [1]: -20.6 kcal/mol
Tm [2]: 57.5 °C

GACACCGAAAGGTAGTC ((((((....))).)))
folding enthalpy [1]: -22.5 kcal/mol
Tm [2]: 50.1 °C

GGAAATGGAAACATTTTC (.(((((....))))).)
folding enthalpy [1]: -33.7 kcal/mol
Tm [2]: 38.5 °C

GCAAACGAAAGTTTCTGC ((((((....)))..)))
folding enthalpy [1]: -14.9 kcal/mol
Tm [2]: 33.8 °C

GGCAATCGAAAGATAGCC (((.(((....))).)))
folding enthalpy [1]: -31.8 kcal/mol
Tm [2]: 52.7 °C

GCCGTCGAAAGACCGGC ((((((....))).)))
folding enthalpy [1]: -36.8 kcal/mol
Tm [2]: 60.5 °C

GTGTATGAAAATACAC ((((((....))))))
folding enthalpy [1]: -36.1 kcal/mol
Tm [2]: 52.5 °C

CGCACGGAAACGTGTGCG ((((((....)))..)))
folding enthalpy [1]: -17.6 kcal/mol
Tm [2]: 57.5 °C

GATCGAGACTCGATC ((((((...))))))
folding enthalpy [1]: -37.1 kcal/mol
Tm [2]: 52.9 °C

GGTTGTGAAAACAACC ((((((....))))))
folding enthalpy [1]: -40.1 kcal/mol
Tm [2]: 61.5 °C

GCGGAAGGAAACTTCCAC (.(((((....))))).)
folding enthalpy [1]: -15.9 kcal/mol
Tm [2]: 37.4 °C

GGATCCGAAAGGAGCTCC ((((((....)))..)))
folding enthalpy [1]: -13.4 kcal/mol
Tm [2]: 44.2 °C

GCCGCTGCGAAAGCAGGC (((..(((....))))))
folding enthalpy [1]: -9.88 kcal/mol
Tm [2]: 65.1 °C

GTCAACGGAAACATTGAC (((((.(....).)))))
folding enthalpy [1]: -26.4 kcal/mol
Tm [2]: 35.6 °C

GCGTAACTACGC ((((....))))
folding enthalpy [1]: -25.4 kcal/mol
Tm [2]: 57.1 °C

GCCGGGCCGAAAGGCGGC (((..(((....))))))
folding enthalpy [1]: -17.6 kcal/mol
Tm [2]: 59.4 °C

GCGTTAAACGC ((((...))))
folding enthalpy [1]: -19 kcal/mol
Tm [2]: 50.9 °C

GGAGACACGAAAGTGTCC (((..(((....))))))
folding enthalpy [1]: -8.97 kcal/mol
Tm [2]: 44.1 °C

GCAAGGGGAAACCTTTGC ((((.((....)).))))
folding enthalpy [1]: -30.8 kcal/mol
Tm [2]: 47.6 °C

GTGTCCCGAAAGGGTCAC (((.(((....))).)))
folding enthalpy [1]: -30.8 kcal/mol
Tm [2]: 57.9 °C

GATCTTGTGTAAGATC ((((((....))))))
folding enthalpy [1]: -34.6 kcal/mol
Tm [2]: 43.6 °C

GACTTGACGAAAGTCGTC (((..(((....))))))
folding enthalpy [1]: -15.8 kcal/mol
Tm [2]: 51.7 °C

GCGTCCGAAAGGACTCGC ((((((....)))..)))
folding enthalpy [1]: -12.3 kcal/mol
Tm [2]: 51 °C

GAGCCAGGAAACCGGCTC (((((.(....).)))))
folding enthalpy [1]: -37.5 kcal/mol
Tm [2]: 56.6 °C
